Measurements: ChEMBL document CHEMBL1153988 (J Med Chem, 2009)
Active and inactive are the calls of the source. The rule behind the calls is not given here.

What was measured:
Mus musculus [1] = test: Anticonvulsant activity in ip dosed CF1 albino mouse assessed as protection against scMet-induced seizures; format: functional
In short: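 Adult male CF no. 1 albino mice (18-25 g) dosed ip with compound suspended in 0.5% methylcellulose (0.01 mL/g body weight). Seizures were induced by subcutaneous pentylenetetrazol, given as a 0.85% solution in 0.9% saline. ED50 was found by varying the dose to give 3-4 points between 0% and 100% protection, then probit analysis with 95% confidence intervals.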

Mus musculus [2] = species: Mus musculus; test: Protective index, ratio of TD50 for CF1 albino mouse to ED50 for scMet-induced CF1 albino seizure mouse model; format: functional
In short: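 Ratio of TD50 to ED50 (MES or scMet) in male CF no. 1 mice (18-25 g) given ip doses in 0.5% methylcellulose. TD50 comes from minimal motor impairment: the dose was varied until four points lay between no impairment and all animals impaired. Both TD50 and ED50 were derived by probit analysis with 95% confidence intervals.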

Mus musculus [3] = test: Anticonvulsant activity in CF1 albino mouse assessed as protection against maximal electroshock-induced seizures at 60 mg/kg, ip; format: functional, organism-based; design: dose 60 mg/kg
In short: (§1)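 Adult male CF no. 1 albino mice (18-25 g). Test compound suspended in 0.5% methylcellulose and given intraperitoneally at 0.01 mL/g body weight. Maximal electroshock challenge at the stated time. Read-out is the number of animals protected over the number tested; neurotoxicity is scored in parallel.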

Mus musculus [4] = test: Anticonvulsant activity in CF1 albino mouse assessed as protection against maximal electroshock-induced seizures at 400 mg/kg, ip; format: functional, organism-based; design: dose 400 mg/kg; in short: as §1
Mus musculus [5] = test: Anticonvulsant activity in CF1 albino mouse assessed as protection against maximal electroshock-induced seizures at 150 mg/kg, ip after 0.5 hrs; format: functional, organism-based; design: dose 150 mg/kg; in short: as §1
Mus musculus [6] = test: Anticonvulsant activity in CF1 albino mouse assessed as protection against maximal electroshock-induced seizures at 30 mg/kg, ip after 4 hrs; format: functional, organism-based; design: dose 30 mg/kg; in short: as §1
Mus musculus [7] = test: Anticonvulsant activity in CF1 albino mouse assessed as protection against maximal electroshock-induced seizures at 100 mg/kg, ip after 4 hrs; format: functional, organism-based; design: dose 100 mg/kg; in short: as §1
Mus musculus [8] = test: Anticonvulsant activity in CF1 albino mouse assessed as protection against maximal electroshock-induced seizures at 300 mg/kg, ip after 4 hrs; format: functional, organism-based; design: dose 300 mg/kg; in short: as §1
Mus musculus [9] = test: Anticonvulsant activity in CF1 albino mouse assessed as protection against scMet-induced seizures at 30 mg/kg, ip after 0.5 hrs; format: functional, organism-based; design: dose 30 mg/kg
In short: (§2)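 Adult male CF no. 1 albino mice (18-25 g) dosed intraperitoneally with compound suspended in 0.5% methylcellulose (0.01 mL/g). Convulsant challenge given subcutaneously as a 0.85% pentylenetetrazol solution in 0.9% saline. Read-out is animals protected over animals tested, with neurotoxicity scored in parallel.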

Mus musculus [10] = test: Anticonvulsant activity in CF1 albino mouse assessed as protection against scMet-induced seizures at 100 mg/kg, ip after 0.5 hrs; format: functional, organism-based; design: dose 100 mg/kg; in short: as §2
Mus musculus [11] = test: Anticonvulsant activity in CF1 albino mouse assessed as protection against scMet-induced seizures at 300 mg/kg, ip after 0.5 hrs; format: functional, organism-based; design: dose 300 mg/kg; in short: as §2
Mus musculus [12] = test: Anticonvulsant activity in CF1 albino mouse assessed as protection against scMet-induced seizures at 30 mg/kg, ip after 4 hrs; format: functional, organism-based; design: dose 30 mg/kg; in short: as §2
Mus musculus [13] = test: Anticonvulsant activity in CF1 albino mouse assessed as protection against scMet-induced seizures at 100 mg/kg, ip after 4 hrs; format: functional, organism-based; design: dose 100 mg/kg; in short: as §2
Mus musculus [14] = test: Anticonvulsant activity in CF1 albino mouse assessed as protection against scMet-induced seizures at 300 mg/kg, ip after 4 hrs; format: functional, organism-based; design: dose 300 mg/kg; in short: as §2
Mus musculus [15] = test: Neurotoxicity in CF1 albino mouse at 30 mg/kg, ip after 0.5 hrs; format: toxicity, organism-based; design: dose 30 mg/kg, route intraperitoneal; settings: in vivo
In short: (§3)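 Male CF no. 1 albino mice (18-25 g) received a single ip dose as a suspension in 0.5% methylcellulose. The read-out was the number of animals showing neurotoxicity (minimal motor impairment) over the number tested.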

Mus musculus [16] = test: Neurotoxicity in CF1 albino mouse at 300 mg/kg, ip after 0.5 hrs; format: toxicity, organism-based; design: dose 300 mg/kg, route intraperitoneal; settings: in vivo; in short: as §3
Mus musculus [17] = test: Neurotoxicity in CF1 albino mouse at 30 mg/kg, ip after 4 hrs; format: toxicity, organism-based; design: dose 30 mg/kg, route intraperitoneal; settings: in vivo; in short: as §3
Mus musculus [18] = test: Neurotoxicity in CF1 albino mouse at 100 mg/kg, ip after 4 hrs; format: toxicity, organism-based; design: dose 100 mg/kg, route intraperitoneal; settings: in vivo; in short: as §3
Mus musculus [19] = test: Neurotoxicity in CF1 albino mouse at 300 mg/kg, ip after 4 hrs; format: toxicity, organism-based; design: dose 300 mg/kg, route intraperitoneal; settings: in vivo; in short: as §3
Rattus norvegicus [20] = test: Anticonvulsant activity in albino Sprague-Dawley rat assessed as protection against maximal electroshock-induced seizures at 50 mg/kg, po after 4 hrs; format: functional, organism-based; design: dose 50 mg/kg
In short: (§4)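 Adult male Sprague-Dawley albino rats (100-150 g) dosed orally with compound suspended in 0.5% methylcellulose (0.04 mL per 10 g). Maximal electroshock challenge at the stated time. Protection is scored in 25% steps as the fraction of animals protected, with neurotoxicity recorded in parallel.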

Rattus norvegicus [21] = test: Anticonvulsant activity in albino Sprague-Dawley rat assessed as protection against maximal electroshock-induced seizures at 50 mg/kg, po after 15 mins; format: functional; in short: as §4
Rattus norvegicus [22] = test: Anticonvulsant activity in albino Sprague-Dawley rat assessed as protection against maximal electroshock-induced seizures at 50 mg/kg, po after 30 mins; format: functional; in short: as §4
Rattus norvegicus [23] = test: Anticonvulsant activity in albino Sprague-Dawley rat assessed as protection against maximal electroshock-induced seizures at 50 mg/kg, po after 1 hr; format: functional; in short: as §4
Rattus norvegicus [24] = test: Anticonvulsant activity in albino Sprague-Dawley rat assessed as protection against maximal electroshock-induced seizures at 50 mg/kg, po after 2 hrs; format: functional; in short: as §4
Rattus norvegicus [25] = test: Neurotoxicity in albino Sprague-Dawley rat at 50 mg/kg, po; format: toxicity, organism-based; design: dose 50 mg/kg, route oral; settings: in vivo
In short: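 Neurotoxicity was scored in male Sprague-Dawley albino rats (100-150 g) dosed orally with a suspension in 0.5% methylcellulose. The read-out was the fraction of animals showing neurotoxicity (minimal motor impairment).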

Rattus norvegicus [26] = test: Anticonvulsant activity in albino Sprague-Dawley rat assessed as protection against scMet-induced seizures at 50 mg/kg, po after 30 mins; format: functional
In short: (§5)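 Male Sprague-Dawley albino rats (100-150 g) were given the compound orally as a suspension in 0.5% methylcellulose. Seizures were induced by subcutaneous pentylenetetrazol, dissolved in 0.9% saline as a 2.82% solution. The read-out was animals protected over animals tested.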

Rattus norvegicus [27] = test: Anticonvulsant activity in albino Sprague-Dawley rat assessed as protection against scMet-induced seizures at 50 mg/kg, po after 1 hr; format: functional; in short: as §5
Rattus norvegicus [28] = test: Anticonvulsant activity in albino Sprague-Dawley rat assessed as protection against scMet-induced seizures at 50 mg/kg, po after 2 hrs; format: functional; in short: as §5
Rattus norvegicus [29] = test: Anticonvulsant activity in albino Sprague-Dawley rat assessed as protection against scMet-induced seizures at 50 mg/kg, po after 4 hrs; format: functional; in short: as §5
Mus musculus [30] = test: Anticonvulsant activity in CF1 albino mouse assessed as protection against maximal electroshock-induced seizures at 30 mg/kg, ip after 0.5 hrs; format: functional, organism-based; design: dose 30 mg/kg; in short: as §1
Mus musculus [31] = test: Anticonvulsant activity in CF1 albino mouse assessed as protection against maximal electroshock-induced seizures at 100 mg/kg, ip after 0.5 hrs; format: functional, organism-based; design: dose 100 mg/kg; in short: as §1
Mus musculus [32] = test: Anticonvulsant activity in CF1 albino mouse assessed as protection against maximal electroshock-induced seizures at 300 mg/kg, ip after 0.5 hrs; format: functional, organism-based; design: dose 300 mg/kg; in short: as §1
Rattus norvegicus [33] = species: Rattus norvegicus; test: Protective index, ratio of TD50 for albino Sprague-Dawley rat to ED50 for maximal electroshock-induced albino Sprague-Dawley rat seizure model; format: functional
In short: (§6)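 Protective index is the rat TD50 (minimal motor impairment) divided by the ED50 in the MES or sc pentylenetetrazol test. Male Sprague-Dawley rats were dosed orally in 0.5% methylcellulose, and both values came from probit analysis.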

Rattus norvegicus [34] = species: Rattus norvegicus; test: Protective index, ratio of TD50 for albino Sprague-Dawley rat to ED50 for scMet-induced albino Sprague-Dawley rat seizure model; format: functional; in short: as §6

`CCCC(F)(CCC)C(N)=O` was tested, and the ED50 (Mus musculus [1]) was 23 mg/kg, the PI (Mus musculus [2]) was 3.8 and the Activity (Mus musculus [3]) was “inactive”. For the same molecule, the Activity (Mus musculus [4]) was “Active” and the Activity (Mus musculus [5]) was “inactive”.
With `CC1(C)C(C)(C)C1(F)C(=O)O` the Activity (Mus musculus [6]) was “Non-toxic”, the Activity (Mus musculus [7]) was “Non-toxic” and the Activity (Mus musculus [8]) was “Non-toxic”. For the same molecule, the Activity (Mus musculus [9]) was “Non-toxic”, the Activity (Mus musculus [10]) was “Non-toxic” and the Activity (Mus musculus [11]) was “Toxic”. The Activity (Mus musculus [12]) was “Non-toxic”, the Activity (Mus musculus [13]) was “Non-toxic” and the Activity (Mus musculus [14]) was “Non-toxic”. The Activity (Mus musculus [15]) was “Non-toxic”, the Activity (Mus musculus [16]) was “Toxic” and the Activity (Mus musculus [17]) was “Non-toxic”. The Activity (Mus musculus [18]) was “Non-toxic”, the Activity (Mus musculus [19]) was “Non-toxic” and the Activity (Rattus norvegicus [20]) was “inactive”. The Activity (Rattus norvegicus [21]) was “inactive”, the Activity (Rattus norvegicus [22]) was “inactive” and the Activity (Rattus norvegicus [23]) was “inactive”. The Activity (Rattus norvegicus [24]) was “inactive”, the Activity (Rattus norvegicus [25]) was “Not Active” and the Activity (Rattus norvegicus [26]) was “inactive”. The Activity (Rattus norvegicus [27]) was “inactive”, the Activity (Rattus norvegicus [28]) was “inactive” and the Activity (Rattus norvegicus [29]) was “inactive”. For the same molecule, the Activity (Mus musculus [30]) was “Non-toxic”, the Activity (Mus musculus [31]) was “Non-toxic” and the Activity (Mus musculus [32]) was “Non-toxic”.
For `CC1(C)C(C(=O)NC(N)=O)C1(C)C` [2,2,3,3-TETRAMETHYLCYCLOPROPANECARBONYLUREA], the PI (Rattus norvegicus [33]) was 18.5 and the PI (Rattus norvegicus [34]) was 5.9.
